Data published in ChEMBL document CHEMBL1268917, “Synthesis and biological evaluation of radio-iodinated benzimidazoles as SPECT imaging agents for NR2B subtype of NMDA receptor” (Bioorg Med Chem, 2010).

How the values were obtained:
[1] = target: Glutamate receptor ionotropic, NMDA 2B (Rattus norvegicus, UniProt Q00960); experiment: Displacement of [3H]ifenprodil from NR2B receptor in rat cortical synaptic membranes; assay type: cell membranes, Membrane
[2] = target: Glutamate receptor ionotropic, NMDA 2B (Rattus norvegicus) (UniProt Q00960); experiment: Binding affinity to NR2B receptor in rat cerebral cortex at 0.09 to 0.14 nM after 30 mins by autoradiography in presence of prazosin relative to control; assay type: tissue-based; settings: tested as the 125I-labelled form
In short: (§1)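 Rinsed three times 3 min in cold buffer with 1% BSA, dipped in cold water, air-dried, exposed to imaging plates; PSL per mm² in ROIs. Expressed as % control binding; at least triplicate slices from three rats.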

[3] = target: Glutamate receptor ionotropic, NMDA 2B (Rattus norvegicus) (UniProt Q00960); experiment: Binding affinity to NR2B receptor in rat hippocampus at 0.09 to 0.14 nM after 30 mins by autoradiography in presence of prazosin relative to control; assay type: tissue-based; settings: tested as the 125I-labelled form; in short: as §1
[4] = target: Glutamate receptor ionotropic, NMDA 2B (Rattus norvegicus) (UniProt Q00960); experiment: Binding affinity to NR2B receptor in rat cerebellum at 0.09 to 0.14 nM after 30 mins by autoradiography in presence of prazosin relative to control; assay type: tissue-based; settings: tested as the 125I-labelled form; in short: as §1
[5] = target: Glutamate receptor ionotropic, NMDA 2B (Rattus norvegicus) (UniProt Q00960); experiment: Binding affinity to NR2B receptor in rat cerebral cortex at 0.09 to 0.14 nM after 30 mins by autoradiography in presence of DTG relative to control; assay type: tissue-based; settings: tested as the 125I-labelled form; in short: as §1
[6] = target: Glutamate receptor ionotropic, NMDA 2B (Rattus norvegicus) (UniProt Q00960); experiment: Binding affinity to NR2B receptor in rat hippocampus at 0.09 to 0.14 nM after 30 mins by autoradiography in presence of DTG relative to control; assay type: tissue-based; settings: tested as the 125I-labelled form; in short: as §1
[7] = target: Glutamate receptor ionotropic, NMDA 2B (Rattus norvegicus) (UniProt Q00960); experiment: Binding affinity to NR2B receptor in rat cerebellum at 0.09 to 0.14 nM after 30 mins by autoradiography in presence of DTG relative to control; assay type: tissue-based; settings: tested as the 125I-labelled form; in short: as §1
[8] = Octanol-buffer partition coefficient, log D of the compound at pH 7.4; assay type: physicochemical
[9] = Lipophilicity, log P of the compound; assay type: physicochemical; settings: octanol/water
[10] = target: Glutamate receptor ionotropic, NMDA 2B (Rattus norvegicus) (UniProt Q00960); experiment: Binding affinity to NR2B receptor in rat cerebral cortex at 0.09 to 0.14 nM after 30 mins by autoradiography in presence of Ro-256981 relative to control; assay type: tissue-based; settings: tested as the 125I-labelled form; in short: as §1
[11] = target: Glutamate receptor ionotropic, NMDA 2B (Rattus norvegicus) (UniProt Q00960); experiment: Binding affinity to NR2B receptor in rat hippocampus at 0.09 to 0.14 nM after 30 mins by autoradiography in presence of Ro-256981 relative to control; assay type: tissue-based; settings: tested as the 125I-labelled form; in short: as §1
[12] = target: Glutamate receptor ionotropic, NMDA 2B (Rattus norvegicus) (UniProt Q00960); experiment: Binding affinity to NR2B receptor in rat cerebellum at 0.09 to 0.14 nM after 30 mins by autoradiography in presence of Ro-256981 relative to control; assay type: tissue-based; settings: tested as the 125I-labelled form; in short: as §1

Chain of Glutamate receptor ionotropic, NMDA 2B (Rattus norvegicus) (Q00960 27-1482 limits assumed): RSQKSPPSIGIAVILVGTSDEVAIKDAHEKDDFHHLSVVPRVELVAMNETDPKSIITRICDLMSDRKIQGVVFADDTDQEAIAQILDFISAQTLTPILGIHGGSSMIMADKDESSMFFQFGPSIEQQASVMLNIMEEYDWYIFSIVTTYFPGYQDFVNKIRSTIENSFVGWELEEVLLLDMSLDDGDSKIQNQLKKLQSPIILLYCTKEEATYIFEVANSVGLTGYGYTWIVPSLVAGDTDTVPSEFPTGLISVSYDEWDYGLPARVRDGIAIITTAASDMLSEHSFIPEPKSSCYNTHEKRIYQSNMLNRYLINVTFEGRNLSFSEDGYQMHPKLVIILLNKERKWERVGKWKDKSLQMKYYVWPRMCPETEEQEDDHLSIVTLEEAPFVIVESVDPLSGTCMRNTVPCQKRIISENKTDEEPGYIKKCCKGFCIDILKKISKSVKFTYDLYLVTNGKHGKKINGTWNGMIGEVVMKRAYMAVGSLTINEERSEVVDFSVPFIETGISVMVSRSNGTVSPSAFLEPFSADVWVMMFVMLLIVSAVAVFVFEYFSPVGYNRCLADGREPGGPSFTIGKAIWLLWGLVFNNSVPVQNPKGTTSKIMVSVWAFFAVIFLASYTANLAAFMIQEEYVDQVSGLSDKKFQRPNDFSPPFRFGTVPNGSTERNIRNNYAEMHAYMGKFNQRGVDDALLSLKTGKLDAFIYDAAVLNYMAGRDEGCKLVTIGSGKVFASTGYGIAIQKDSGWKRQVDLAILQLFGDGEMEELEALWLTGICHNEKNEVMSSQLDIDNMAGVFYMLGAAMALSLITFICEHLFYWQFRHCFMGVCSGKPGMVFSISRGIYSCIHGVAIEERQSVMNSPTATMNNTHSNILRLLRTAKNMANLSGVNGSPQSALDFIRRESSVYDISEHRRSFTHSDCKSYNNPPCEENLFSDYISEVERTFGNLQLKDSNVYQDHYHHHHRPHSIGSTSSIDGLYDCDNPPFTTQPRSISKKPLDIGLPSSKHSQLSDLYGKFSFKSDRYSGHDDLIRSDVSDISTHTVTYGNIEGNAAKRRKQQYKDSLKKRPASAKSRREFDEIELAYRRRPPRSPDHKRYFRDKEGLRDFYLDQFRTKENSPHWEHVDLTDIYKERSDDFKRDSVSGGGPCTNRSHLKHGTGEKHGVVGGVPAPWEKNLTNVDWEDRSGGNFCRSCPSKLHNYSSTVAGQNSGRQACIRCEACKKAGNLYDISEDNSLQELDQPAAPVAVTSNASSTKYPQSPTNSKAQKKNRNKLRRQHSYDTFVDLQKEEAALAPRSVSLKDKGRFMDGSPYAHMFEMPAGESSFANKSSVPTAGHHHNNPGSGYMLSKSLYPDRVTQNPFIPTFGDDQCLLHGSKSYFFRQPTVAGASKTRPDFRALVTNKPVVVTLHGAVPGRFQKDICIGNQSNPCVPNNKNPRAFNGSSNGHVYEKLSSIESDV
Chain of Glutamate receptor ionotropic, NMDA 2B (Q00960 whole entry): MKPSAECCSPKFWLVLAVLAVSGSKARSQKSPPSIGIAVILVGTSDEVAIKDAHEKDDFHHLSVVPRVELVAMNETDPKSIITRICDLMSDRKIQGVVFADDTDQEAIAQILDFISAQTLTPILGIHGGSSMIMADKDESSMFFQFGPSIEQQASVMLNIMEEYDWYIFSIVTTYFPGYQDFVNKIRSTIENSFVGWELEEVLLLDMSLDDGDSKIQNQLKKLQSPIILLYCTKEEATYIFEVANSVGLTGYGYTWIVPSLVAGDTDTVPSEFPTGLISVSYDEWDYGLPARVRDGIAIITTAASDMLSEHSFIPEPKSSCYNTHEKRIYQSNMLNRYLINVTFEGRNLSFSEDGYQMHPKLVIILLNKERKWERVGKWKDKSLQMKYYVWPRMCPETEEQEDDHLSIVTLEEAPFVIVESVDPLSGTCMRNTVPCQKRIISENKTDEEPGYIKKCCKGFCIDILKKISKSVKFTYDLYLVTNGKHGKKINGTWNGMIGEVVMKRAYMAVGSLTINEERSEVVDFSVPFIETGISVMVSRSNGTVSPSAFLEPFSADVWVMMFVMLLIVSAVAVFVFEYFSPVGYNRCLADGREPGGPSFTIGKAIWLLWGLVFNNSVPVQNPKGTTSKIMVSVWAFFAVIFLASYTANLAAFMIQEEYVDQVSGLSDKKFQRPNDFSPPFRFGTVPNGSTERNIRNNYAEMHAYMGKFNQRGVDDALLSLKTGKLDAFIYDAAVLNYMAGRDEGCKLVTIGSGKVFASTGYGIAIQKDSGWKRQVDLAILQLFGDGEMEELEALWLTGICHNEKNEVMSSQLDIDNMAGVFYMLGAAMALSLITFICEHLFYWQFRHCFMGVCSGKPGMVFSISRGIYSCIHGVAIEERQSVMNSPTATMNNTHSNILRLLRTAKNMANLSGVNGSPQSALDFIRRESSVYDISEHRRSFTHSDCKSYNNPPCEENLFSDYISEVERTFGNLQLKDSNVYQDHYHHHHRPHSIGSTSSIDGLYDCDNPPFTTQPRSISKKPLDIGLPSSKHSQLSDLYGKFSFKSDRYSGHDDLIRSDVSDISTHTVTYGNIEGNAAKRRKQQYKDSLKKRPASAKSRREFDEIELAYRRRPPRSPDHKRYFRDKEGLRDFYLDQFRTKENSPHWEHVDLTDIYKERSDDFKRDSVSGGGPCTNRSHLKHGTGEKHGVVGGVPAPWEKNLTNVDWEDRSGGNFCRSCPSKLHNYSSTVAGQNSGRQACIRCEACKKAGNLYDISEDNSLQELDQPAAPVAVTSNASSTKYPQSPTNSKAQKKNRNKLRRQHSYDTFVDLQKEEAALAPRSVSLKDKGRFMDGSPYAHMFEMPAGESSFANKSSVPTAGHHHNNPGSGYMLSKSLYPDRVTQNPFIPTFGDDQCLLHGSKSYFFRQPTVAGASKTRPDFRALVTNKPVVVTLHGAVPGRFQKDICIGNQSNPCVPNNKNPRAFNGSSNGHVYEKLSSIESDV

Ki [1] [nM] | Activity [2] [%] | Activity [3] [%] | Activity [4] [%] | Activity [5] [%] | Activity [6] [%] | Activity [7] [%] | logD [8] | logP [9] | Activity [10] [%] | Activity [11] [%] | Activity [12] [%] | Structure (SMILES)
3.09 |  |  |  |  |  |  |  |  |  |  |  | Oc1ccc2nc(CN3CCC(Cc4ccccc4)CC3)[nH]c2c1
7.28 | 95.6 | 92.6 | 103 | 93.5 | 105 | 101 | 3.95 | 3.95 | 58.3 | 50.9 | 91.8 | Oc1ccc2nc(CN3CCC(Cc4ccc(I)cc4)CC3)[nH]c2c1
